The target of test [1] is T1, PGRP1 (Manduca sexta, UniProt Q86RS6).
T1 sequence (Q86RS6 20-191): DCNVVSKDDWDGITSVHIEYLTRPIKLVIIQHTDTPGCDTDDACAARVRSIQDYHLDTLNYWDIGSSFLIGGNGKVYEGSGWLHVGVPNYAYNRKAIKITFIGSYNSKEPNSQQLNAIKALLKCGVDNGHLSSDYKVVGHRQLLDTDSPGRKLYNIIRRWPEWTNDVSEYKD
Kind of test: SPR on a Biacore T200. The test is classed as binding. The note with it: read-out: Kd (μM), values without parentheses. Summed up: (§1)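 Association and dissociation were run on a Biacore T200 with amine-coupled protein. DAP- or Lys-muramyl pentapeptide, stored at −20 °C, was flowed in HBS-EP (10 mM HEPES, 150 mM NaCl, 3 mM EDTA, 0.005% polysorbate 20) at 30 μl/min and 25 °C. Multi-concentration curves were globally fitted to 1:1 and two-state models, and Kd came from the fit with lower χ2.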

Another test addresses PGRP3f. Kind of test: SPR on a Biacore T200. To be noted: read-out: Kd (μM), values without parentheses. The test is classed as binding. Summed up: as §1
Test [2] addresses PGRP3s. Kind of test: SPR on a Biacore T200. It is filed as binding. The note with it: read-out: Kd (μM), values without parentheses. The method, boiled down:
as §1

A further test has as its target PGRP4. Kind of test: SPR on a Biacore T200. The test is classed as binding. To be noted: read-out: Kd (μM), values without parentheses. Summed up:
as §1
(Surface plasmon resonance follows binding to a sensor surface in real time, without labels.)

The target in a further test is PGRP5. Kind of test: SPR on a Biacore T200. To be noted: read-out: Kd (μM), values without parentheses. It is filed as binding. Summed up: as §1
The target in another test is PGRP12e. Kind of test: SPR on a Biacore T200. It is filed as binding. To be noted: read-out: Kd (μM), values without parentheses. The method, boiled down:
as §1

A further test deals with PGRP13f. Kind of test: SPR on a Biacore T200. It is filed as binding. The note with it: read-out: Kd (μM), values without parentheses. Summed up: as §1
For the next test, the target named is T2, PGRP2 (Manduca sexta, UniProt D1KRK9).
T2 sequence (D1KRK9 19-196): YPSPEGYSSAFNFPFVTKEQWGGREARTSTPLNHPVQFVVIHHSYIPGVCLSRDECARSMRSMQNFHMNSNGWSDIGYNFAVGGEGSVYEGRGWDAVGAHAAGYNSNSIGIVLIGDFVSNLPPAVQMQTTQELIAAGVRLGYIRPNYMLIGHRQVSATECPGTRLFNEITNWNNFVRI
Kind of test: SPR on a Biacore T100. The note with it: read-out: Kd (μM), values in parentheses. The test is classed as binding. Summed up: (§2)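 On a Biacore T100, protein was amine-coupled and DAP- or Lys-muramyl pentapeptide, freshly prepared, was flowed in HBS-EP (10 mM HEPES, 150 mM NaCl, 3 mM EDTA, 0.005% polysorbate 20) at 30 μl/min and 25 °C. Curves at several analyte concentrations were globally fitted to 1:1 and two-state models, and the fit with lower χ2 gave Kd.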

Test [3] concerns the target PGRP3s. Kind of test: SPR on a Biacore T100. It is filed as binding. The note with it: read-out: Kd (μM), values in parentheses. Summed up:
as §2

Test [4] addresses T1, PGRP1. Kind of test: SPR on a Biacore T100. It is filed as binding. To be noted: read-out: Kd (μM), values in parentheses; cited from earlier work.
Test [5] concerns proPO activation in cell-free hemolymph from naïve larvae. Kind of test: Elicitor-independent proPO activation in plasma from naïve larvae. It is filed as biochemical, Manduca sexta. To be noted: at 40 ng/μl protein, 60 min, room temperature, no bacterial elicitor. The method, boiled down: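 Naïve larval plasma (day 2, 5th instar; hemocytes removed by 5000 × g, 5 min; stored −80 °C, used within a month) was diluted ten-fold in 20 mM Tris-HCl pH 8.0, 1 mM CaCl2, 0.001% Tween-20. Plasma (5 μl) was mixed with 0–1000 ng protein (final 25 μl) and incubated 60 min. BSA served as negative control. PO was read with dopamine at A470 in kinetic mode; mean ± SD, n = 3.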

The term Kd denotes the concentration at which binding is half-saturated. For “DAP-muramyl pentapeptide (meso-diaminopimelic acid-type peptidoglycan monomer) [DAP-MPP]”, the Kd on PGRP1 [1] is 2.01 µM; at PGRP3f, 4.7 µM; at PGRP3s [2], 1.75 µM; on PGRP4 it was 4.06 µM; at PGRP5, 2.01 µM; at PGRP12e, 2.64 µM. Also, the Kd on PGRP13f is 1.8 µM; at PGRP2, 0.49 µM; on PGRP3s [3], 0.42 µM; at PGRP1 [4], 0.57 µM.
As for “Lys-muramyl pentapeptide (Lys-type peptidoglycan monomer) [Lys-MPP]”, the dissociation constant Kd was found to be 38 µM at PGRP1 [1]; 29.2 µM on PGRP3f; 23.8 µM on PGRP3s [2]; 79.8 µM on PGRP4; 37.8 µM on PGRP5; 8.77 µM at PGRP13f. Also, the dissociation constant Kd was more than 100 µM at PGRP2, 64 µM on PGRP3s [3] and 45.6 µM at PGRP1 [4].
Consider bovine serum albumin [BSA], for which the PO activity in test [5] is 0.1 U.

The values above are taken from publication PMC11528686 (Insect biochemistry and molecular biology, 2022).
